Assay results: article PMC10076185 (Experimental eye research, 2023)

Key:
Assay in all cases: SPR, protein immobilised by amine coupling, OneStep injection
Type in all cases: binding
GSTP1 = GSTP1 (Homo sapiens, UniProt P09211)
Summary of the method: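 Human GSTP1 was expressed in E. coli and purified in-house, then amine-coupled to a carboxyl chip with an unmodified reference surface. Test compound in 100% DMSO was diluted to 1–100 µM in running buffer (10 mM PBS, 0.1% polyvinylpyrrolidone, 5% DMSO, pH 7.4) and injected as a Taylor-dispersion gradient, three times per concentration, at 25 °C. Sensorgrams were double-referenced with buffer blanks, and equilibrium binding constants were fitted.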

Human IRBP = Human IRBP (Homo sapiens, UniProt P10745)
Sequence of Human IRBP (P10745 18-1247): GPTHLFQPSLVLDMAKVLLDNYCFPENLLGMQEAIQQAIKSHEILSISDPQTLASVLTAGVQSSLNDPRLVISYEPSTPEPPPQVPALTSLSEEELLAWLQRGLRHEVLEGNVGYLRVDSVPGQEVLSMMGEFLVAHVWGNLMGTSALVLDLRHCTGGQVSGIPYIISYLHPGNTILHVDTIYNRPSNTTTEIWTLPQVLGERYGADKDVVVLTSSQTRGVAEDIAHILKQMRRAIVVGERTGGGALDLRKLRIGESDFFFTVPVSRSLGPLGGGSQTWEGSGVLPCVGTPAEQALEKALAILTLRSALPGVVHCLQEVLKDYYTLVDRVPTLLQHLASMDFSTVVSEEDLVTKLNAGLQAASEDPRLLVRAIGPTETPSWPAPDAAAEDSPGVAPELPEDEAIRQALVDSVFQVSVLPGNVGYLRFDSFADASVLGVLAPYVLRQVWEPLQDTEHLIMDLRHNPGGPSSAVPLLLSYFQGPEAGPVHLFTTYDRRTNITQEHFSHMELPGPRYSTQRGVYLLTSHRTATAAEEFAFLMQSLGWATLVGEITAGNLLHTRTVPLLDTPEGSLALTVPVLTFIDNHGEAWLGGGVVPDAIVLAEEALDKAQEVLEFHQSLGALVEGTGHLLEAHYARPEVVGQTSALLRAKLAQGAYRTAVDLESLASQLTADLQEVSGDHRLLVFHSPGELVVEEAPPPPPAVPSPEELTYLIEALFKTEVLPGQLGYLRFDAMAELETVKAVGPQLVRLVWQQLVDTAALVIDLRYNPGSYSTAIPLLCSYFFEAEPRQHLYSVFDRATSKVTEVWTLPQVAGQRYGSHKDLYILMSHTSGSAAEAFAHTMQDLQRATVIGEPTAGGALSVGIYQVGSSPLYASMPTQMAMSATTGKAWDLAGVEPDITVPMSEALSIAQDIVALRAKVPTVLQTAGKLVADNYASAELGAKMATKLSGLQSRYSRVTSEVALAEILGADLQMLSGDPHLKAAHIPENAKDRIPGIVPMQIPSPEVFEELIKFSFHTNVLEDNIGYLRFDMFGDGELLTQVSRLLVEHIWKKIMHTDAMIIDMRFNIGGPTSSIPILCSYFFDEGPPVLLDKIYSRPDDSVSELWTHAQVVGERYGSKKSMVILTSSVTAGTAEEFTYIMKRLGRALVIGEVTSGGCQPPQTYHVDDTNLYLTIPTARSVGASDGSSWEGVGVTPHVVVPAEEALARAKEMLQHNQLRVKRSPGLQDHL

Apo-D = Apo-D (Homo sapiens, UniProt P05090)
Sequence of Apo-D (P05090 21-189): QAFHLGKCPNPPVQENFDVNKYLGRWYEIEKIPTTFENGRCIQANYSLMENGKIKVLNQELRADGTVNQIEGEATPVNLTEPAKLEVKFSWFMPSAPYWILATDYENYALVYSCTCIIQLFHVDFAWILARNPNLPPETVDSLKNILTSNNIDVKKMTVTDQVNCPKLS
Summary of the method: (§1)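 Recombinant human proteins from commercial sources were amine-coupled to a carboxyl sensor chip beside an unmodified reference surface. Test compound in 100% DMSO was diluted to 1–100 µM in running buffer (10 mM PBS, 0.1% polyvinylpyrrolidone, 5% DMSO, pH 7.4) and given as a Taylor-dispersion gradient, three injections each, at 25 °C and 10 Hz. Sensorgrams were zeroed and double-referenced against buffer blanks, and equilibrium constants were fitted.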

Apo-E = Apo-E (Homo sapiens, UniProt P02649)
Sequence of Apo-E (P02649 19-317): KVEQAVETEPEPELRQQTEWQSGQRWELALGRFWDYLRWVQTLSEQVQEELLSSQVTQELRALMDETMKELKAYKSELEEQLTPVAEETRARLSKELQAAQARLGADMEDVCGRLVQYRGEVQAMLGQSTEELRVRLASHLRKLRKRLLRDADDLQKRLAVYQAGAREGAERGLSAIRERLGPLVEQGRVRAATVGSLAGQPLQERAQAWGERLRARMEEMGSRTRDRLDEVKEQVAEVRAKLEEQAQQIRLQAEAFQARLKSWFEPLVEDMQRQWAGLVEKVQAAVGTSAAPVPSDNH
Summary of the method: as §1

Apo-AI = Apo-AI (Homo sapiens, UniProt P02647)
Sequence of Apo-AI (P02647 25-267): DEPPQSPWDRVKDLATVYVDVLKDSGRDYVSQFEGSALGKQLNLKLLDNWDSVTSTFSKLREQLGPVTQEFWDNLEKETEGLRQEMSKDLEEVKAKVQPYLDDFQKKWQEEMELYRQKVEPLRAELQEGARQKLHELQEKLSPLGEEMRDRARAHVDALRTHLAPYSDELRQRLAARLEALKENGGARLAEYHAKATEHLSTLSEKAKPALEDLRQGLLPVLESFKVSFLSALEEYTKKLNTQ

Apo-AII = Apo-AII (Homo sapiens, UniProt P02652)
Sequence of Apo-AII (P02652 24-100): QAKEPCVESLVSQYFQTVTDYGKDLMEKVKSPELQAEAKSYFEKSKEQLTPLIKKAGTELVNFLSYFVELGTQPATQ
Summary of the method: as §1

Apo-M = Apo-M (Homo sapiens, UniProt O95445)
Sequence of Apo-M (O95445 whole entry): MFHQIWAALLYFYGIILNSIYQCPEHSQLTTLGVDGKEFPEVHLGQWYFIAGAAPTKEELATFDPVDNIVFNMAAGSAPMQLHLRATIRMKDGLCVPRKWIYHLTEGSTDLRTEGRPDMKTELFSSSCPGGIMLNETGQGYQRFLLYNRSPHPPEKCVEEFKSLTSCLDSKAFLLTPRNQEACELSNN
Summary of the method: as §1

Sequence of GSTP1 (P09211 2-210): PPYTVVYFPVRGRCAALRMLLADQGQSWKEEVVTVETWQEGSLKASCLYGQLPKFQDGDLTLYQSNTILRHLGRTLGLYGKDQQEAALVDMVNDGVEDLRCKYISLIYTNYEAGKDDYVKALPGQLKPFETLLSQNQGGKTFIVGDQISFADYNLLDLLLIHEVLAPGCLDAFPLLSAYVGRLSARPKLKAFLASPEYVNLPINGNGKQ

| Kd (GSTP1) [nM] | Kd (Human IRBP) [nM] | Kd (Apo-D) [nM] | Kd (Apo-E) [nM] | Kd (Apo-AI) [nM] | Kd (Apo-AII) [nM] | Kd (Apo-M) [nM] | Compound |
| --- | --- | --- | --- | --- | --- | --- | --- |
| 150 ± 20 | 1640 ± 60 | – | – | – | – | – | CC1=C(/C=C/C(C)=C/C=C/C(C)=C/C=C/C=C(C)/C=C/C=C(C)/C=C/C2=C(C)C(=O)[C@@H](O)CC2(C)C)C(C)(C)C[C@H](O)C1=O [Astaxanthin] |
| 53 ± 10 | 1640 ± 500 | 68200 | 9250 | 5620 | 1840 ± 90 | 81000 ± 9000 | CC1=C(/C=C/C(C)=C/C=C/C(C)=C/C=C/C=C(C)/C=C/C=C(C)/C=C/C2=C(C)C[C@@H](O)CC2(C)C)C(C)(C)C[C@H](O)C1 [Zeaxanthin] |
| – | 920 ± 100 | 10 | 400 ± 60 | 330 ± 30 | – | 50 | CC1=C(/C=C/C(C)=C/C=C/C(C)=C/C=C/C=C(C)/C=C/C=C(C)/C=C/C2=C(C)CCCC2(C)C)C(C)(C)CCC1 [β-Carotene] |
| – | 1060 ± 200 | 84000 ± 1000 | 21000 ± 1000 | 12100 | 6100 ± 300 | 35000 ± 1000 | CC1=C[C@H](O)CC(C)(C)[C@H]1/C=C/C(C)=C/C=C/C(C)=C/C=C/C=C(C)/C=C/C=C(C)/C=C/C1=C(C)C[C@@H](O)CC1(C)C [Lutein] |
| 55 ± 30 | 1850 ± 300 | 45600 | 6220 | 7900 ± 200 | 1600 ± 700 | 35400 ± 800 | CC1=C(/C=C/C(C)=C/C=C/C(C)=C/C=C/C=C(C)/C=C/C=C(C)/C=C/C2=C(C)C[C@H](O)CC2(C)C)C(C)(C)C[C@H](O)C1 [meso-Zeaxanthin] |
